Article PMC12814486 (Bioorganic & medicinal chemistry, 2025)
Values after ≈ are worked out from the molar mass of the structure shown.

Key:
[1] = target: T1, human FAAH (Homo sapiens, UniProt O00519); test: FAAH inhibition assay; type: biochemical
T1 sequence (O00519 1-579): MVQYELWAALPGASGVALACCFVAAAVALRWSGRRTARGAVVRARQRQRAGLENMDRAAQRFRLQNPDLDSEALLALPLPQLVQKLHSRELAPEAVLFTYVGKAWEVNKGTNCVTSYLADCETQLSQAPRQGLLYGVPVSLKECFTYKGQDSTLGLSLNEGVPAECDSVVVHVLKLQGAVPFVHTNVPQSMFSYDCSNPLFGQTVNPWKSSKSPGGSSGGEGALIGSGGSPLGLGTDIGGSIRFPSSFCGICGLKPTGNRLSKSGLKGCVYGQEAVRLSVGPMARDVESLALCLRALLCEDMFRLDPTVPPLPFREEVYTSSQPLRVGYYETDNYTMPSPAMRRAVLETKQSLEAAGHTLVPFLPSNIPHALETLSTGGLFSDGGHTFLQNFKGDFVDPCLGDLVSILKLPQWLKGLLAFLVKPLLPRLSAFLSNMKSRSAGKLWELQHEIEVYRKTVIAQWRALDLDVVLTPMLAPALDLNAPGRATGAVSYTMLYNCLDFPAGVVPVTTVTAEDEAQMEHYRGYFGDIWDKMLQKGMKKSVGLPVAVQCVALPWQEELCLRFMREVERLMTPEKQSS

[2] = target: 5-HT4 (Homo sapiens, UniProt Q13639); test: NIMH PDSP binding screen; details: read-out: Inhibition (%) 5-HT4
5-HT4, sequence (Q13639 whole entry, species assumed): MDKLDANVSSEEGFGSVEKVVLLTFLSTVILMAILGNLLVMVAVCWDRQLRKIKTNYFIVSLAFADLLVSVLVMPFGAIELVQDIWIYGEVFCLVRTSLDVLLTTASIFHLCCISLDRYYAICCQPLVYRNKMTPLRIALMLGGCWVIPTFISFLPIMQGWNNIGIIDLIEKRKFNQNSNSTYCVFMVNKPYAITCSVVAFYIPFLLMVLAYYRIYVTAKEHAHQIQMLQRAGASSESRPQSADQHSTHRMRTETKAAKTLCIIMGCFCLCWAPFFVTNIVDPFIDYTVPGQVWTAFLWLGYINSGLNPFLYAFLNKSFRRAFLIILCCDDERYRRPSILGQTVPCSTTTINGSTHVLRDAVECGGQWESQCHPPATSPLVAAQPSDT

[3] = target: Kappa opioid (KOR) (Homo sapiens, UniProt P41145); test: NIMH PDSP binding screen; details: read-out: Inhibition (%) Kappa opioid (KOR)
Kappa opioid (KOR), sequence (P41145 whole entry): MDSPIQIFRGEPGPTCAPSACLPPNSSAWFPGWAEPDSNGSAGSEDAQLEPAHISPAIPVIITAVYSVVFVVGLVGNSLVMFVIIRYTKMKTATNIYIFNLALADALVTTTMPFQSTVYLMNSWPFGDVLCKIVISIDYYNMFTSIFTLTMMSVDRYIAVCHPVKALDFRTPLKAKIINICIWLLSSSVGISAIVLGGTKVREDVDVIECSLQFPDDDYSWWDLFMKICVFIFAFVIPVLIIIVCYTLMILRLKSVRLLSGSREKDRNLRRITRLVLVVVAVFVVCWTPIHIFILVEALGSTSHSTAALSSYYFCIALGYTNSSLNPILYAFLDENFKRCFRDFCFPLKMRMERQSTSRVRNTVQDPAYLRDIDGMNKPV

[4] = tested on: male Sprague-Dawley rats; test: Home cage wheel running; type: in vivo, rat; details: 3 mg/kg intraperitoneal, vs vehicle, n = 8/group
[5] = target: 5-HT1D (Homo sapiens, UniProt P28221); test: NIMH PDSP binding screen; details: read-out: Inhibition (%) 5-HT1D
5-HT1D, sequence (P28221 whole entry, species assumed): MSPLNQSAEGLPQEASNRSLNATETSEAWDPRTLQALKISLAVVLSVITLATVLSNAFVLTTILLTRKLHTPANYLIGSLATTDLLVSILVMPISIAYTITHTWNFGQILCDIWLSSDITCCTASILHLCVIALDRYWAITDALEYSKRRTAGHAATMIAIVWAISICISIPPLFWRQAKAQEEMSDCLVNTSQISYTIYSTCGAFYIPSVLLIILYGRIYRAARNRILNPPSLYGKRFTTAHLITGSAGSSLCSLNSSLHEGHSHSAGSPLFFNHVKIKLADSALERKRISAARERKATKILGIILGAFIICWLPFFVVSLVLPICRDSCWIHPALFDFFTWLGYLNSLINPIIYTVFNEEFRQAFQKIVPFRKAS

[6] = target: T2, rat sEH (Rattus norvegicus, UniProt P80299); test: sEH inhibition assay; type: biochemical
T2 sequence (P80299 1-554): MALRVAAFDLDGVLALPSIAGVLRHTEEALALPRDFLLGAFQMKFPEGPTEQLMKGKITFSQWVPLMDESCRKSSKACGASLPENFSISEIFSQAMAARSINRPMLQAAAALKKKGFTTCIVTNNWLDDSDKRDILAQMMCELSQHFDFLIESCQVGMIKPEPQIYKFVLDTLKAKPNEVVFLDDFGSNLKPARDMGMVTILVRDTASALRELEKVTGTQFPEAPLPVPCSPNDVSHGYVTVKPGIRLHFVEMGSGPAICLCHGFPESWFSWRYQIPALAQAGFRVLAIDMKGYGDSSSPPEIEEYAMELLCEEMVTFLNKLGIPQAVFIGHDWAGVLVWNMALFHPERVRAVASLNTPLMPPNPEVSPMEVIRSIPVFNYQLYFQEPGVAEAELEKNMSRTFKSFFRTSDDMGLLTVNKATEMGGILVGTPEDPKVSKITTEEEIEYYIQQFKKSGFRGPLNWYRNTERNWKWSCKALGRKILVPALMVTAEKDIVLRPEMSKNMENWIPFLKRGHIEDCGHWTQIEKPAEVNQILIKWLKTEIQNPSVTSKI

[7] = Microsomal stability assay in liver microsomes; type: in vitro ADME; details: human, pH 7.4
How it was run: (§1)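 Test compound was taken from a 1 mM DMSO stock. It was preincubated 5 min at 37 °C with liver microsomes in 0.1 M phosphate buffer, pH 7.4. Reaction was started with an NADPH regenerating system (glucose-6-phosphate, NADPH, glucose-6-phosphate dehydrogenase, MgCl2) and quenched with methanol at 0, 10, 20, 30 and 60 min. Samples were centrifuged and read by LC-MS SIM as peak area ratio to internal standard. k = negative slope of ln ratio vs time; CLint = k/P (P = protein concentration). Duplicates or triplicates were averaged.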

[8] = Microsomal stability assay in liver microsomes; type: in vitro ADME; details: rat, pH 7.4
How it was run: as §1

[9] = Microsomal stability assay in liver microsomes; type: in vitro ADME; details: mouse, pH 7.4
How it was run: as §1

[10] = target: Delta opioid (DOR) (Homo sapiens, UniProt P41143); test: NIMH PDSP binding screen; details: read-out: Inhibition (%) Delta opioid (DOR)
Delta opioid (DOR), sequence (P41143 whole entry): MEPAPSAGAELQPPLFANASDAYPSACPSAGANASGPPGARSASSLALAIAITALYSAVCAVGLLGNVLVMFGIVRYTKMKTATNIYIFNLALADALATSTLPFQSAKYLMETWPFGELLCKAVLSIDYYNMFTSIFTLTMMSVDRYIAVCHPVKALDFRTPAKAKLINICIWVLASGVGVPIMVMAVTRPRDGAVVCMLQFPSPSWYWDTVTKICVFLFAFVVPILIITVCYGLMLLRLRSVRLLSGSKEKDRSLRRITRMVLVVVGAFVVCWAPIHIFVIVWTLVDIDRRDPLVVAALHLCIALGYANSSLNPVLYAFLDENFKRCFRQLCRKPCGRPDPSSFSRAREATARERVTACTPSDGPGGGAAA

[11] = target: 5-HT2B (Homo sapiens, UniProt P41595); test: NIMH PDSP binding screen; details: read-out: Inhibition (%) 5-HT2B
5-HT2B, sequence (P41595 whole entry, species assumed): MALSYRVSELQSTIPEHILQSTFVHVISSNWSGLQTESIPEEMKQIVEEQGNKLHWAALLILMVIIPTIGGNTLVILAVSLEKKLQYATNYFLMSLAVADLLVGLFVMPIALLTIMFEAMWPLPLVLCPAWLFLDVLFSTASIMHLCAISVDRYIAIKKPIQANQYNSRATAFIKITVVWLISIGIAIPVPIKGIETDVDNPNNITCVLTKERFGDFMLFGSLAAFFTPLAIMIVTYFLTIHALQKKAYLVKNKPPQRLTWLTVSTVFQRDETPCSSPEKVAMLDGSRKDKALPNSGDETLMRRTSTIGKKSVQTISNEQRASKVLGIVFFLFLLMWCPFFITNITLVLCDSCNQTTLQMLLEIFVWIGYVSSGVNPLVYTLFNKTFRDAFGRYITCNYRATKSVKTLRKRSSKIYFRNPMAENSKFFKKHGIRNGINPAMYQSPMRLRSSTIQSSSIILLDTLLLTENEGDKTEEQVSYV

[12] = Solubility assay; type: physicochemical; details: sodium phosphate buffer, pH 7.4, aqueous buffer, kinetic from dmso stock
[13] = target: 5-HT2A (Homo sapiens, UniProt P28223); test: NIMH PDSP binding screen; details: read-out: Inhibition (%) 5-HT2A
5-HT2A, sequence (P28223 whole entry, species assumed): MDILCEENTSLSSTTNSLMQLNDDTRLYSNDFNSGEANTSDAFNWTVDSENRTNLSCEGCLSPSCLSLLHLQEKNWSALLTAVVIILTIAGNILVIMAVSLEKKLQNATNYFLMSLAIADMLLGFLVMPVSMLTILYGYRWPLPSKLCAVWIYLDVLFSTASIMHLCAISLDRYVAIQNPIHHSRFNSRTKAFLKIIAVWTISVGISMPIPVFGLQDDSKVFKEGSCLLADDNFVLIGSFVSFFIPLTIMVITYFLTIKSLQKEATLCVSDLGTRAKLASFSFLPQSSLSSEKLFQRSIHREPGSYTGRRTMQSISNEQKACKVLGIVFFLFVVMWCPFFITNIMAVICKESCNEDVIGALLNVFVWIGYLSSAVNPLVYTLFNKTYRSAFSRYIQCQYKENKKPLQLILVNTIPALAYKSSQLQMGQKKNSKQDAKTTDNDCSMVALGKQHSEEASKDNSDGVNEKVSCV

[14] = target: T3, 5-HT1A (Homo sapiens, UniProt P08908); test: NIMH PDSP binding screen; details: read-out: Inhibition (%) 5-HT1A
T3 sequence (P08908 1-422): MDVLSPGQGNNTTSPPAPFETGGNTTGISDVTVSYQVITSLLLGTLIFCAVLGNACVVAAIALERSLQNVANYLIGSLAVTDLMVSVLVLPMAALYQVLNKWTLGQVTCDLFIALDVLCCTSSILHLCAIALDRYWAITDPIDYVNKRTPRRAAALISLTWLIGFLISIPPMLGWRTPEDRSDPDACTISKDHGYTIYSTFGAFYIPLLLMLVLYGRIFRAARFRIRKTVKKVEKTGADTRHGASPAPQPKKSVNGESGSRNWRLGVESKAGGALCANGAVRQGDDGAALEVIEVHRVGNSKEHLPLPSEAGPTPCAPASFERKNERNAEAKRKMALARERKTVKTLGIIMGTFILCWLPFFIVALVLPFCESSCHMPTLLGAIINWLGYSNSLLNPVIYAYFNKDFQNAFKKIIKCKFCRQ

O=C(Nc1ccc(-c2cnc3ccccc3n2)cc1)C1CCN(S(=O)(=O)c2ccccc2Cl)CC1 [Compound 4m, 1-((2-chlorophenyl)sulfonyl)-N-(4-(quinoxalin-2-yl)phenyl)piperidine-4-carboxamide]
IC50 [1]: 2.9 nM
inhibition at 10 µM [2]: 29.6 ± 23.2%
inhibition at 10 µM [3]: 5.59 ± 6.57%
wheel revolutions in the 15 min after drug injection [4]: significantly lower
inhibition at 10 µM [5]: -8.07 ± 3.46%
IC50 [6]: 0.3 nM
half-life at 1 µM [7]: > 60 min
microsomal CLint at 1 µM [7]: 22.5 µL/min/mg
half-life at 1 µM [8]: 26 min
microsomal CLint at 1 µM [8]: 52.6 µL/min/mg
half-life at 1 µM [9]: 32 min
microsomal CLint at 1 µM [9]: 42.8 µL/min/mg
inhibition at 10 µM [10]: -0.23 ± 11.9%
inhibition at 10 µM [11]: -4.41 ± 7.06%
solubility [12]: 31 to 63 µM (≈ 15.7 to 31.9 µg/mL)
inhibition at 10 µM [13]: 1.96 ± 1.88%
inhibition at 10 µM [14]: -18 ± 14.6%
